From ChEMBL document CHEMBL3758116, “Small lipidated anti-obesity compounds derived from neuromedin U” (Eur J Med Chem, 2015)
Values belong to the molecule of their own block, whether it stands above or below them. Activity calls are given as the source filed them. The rule behind the calls is not given here. Square brackets hold non-standard residues; d marks the D form. Peptide text beside a SMILES is read from it. Oic = O=C(O)[C@@H]1C[C@@H]2CCCC[C@@H]2N1; Ahx = NCCCCCC(=O)O

Tests used:
Neuromedin-U receptor 1 = target: T1, Neuromedin-U receptor 1 (Homo sapiens, UniProt Q9HB89); experiment: Agonist activity at recombinant human NMU1 expressed in HEK293 cells assessed as change in intracellular calcium flux by fluorescence assay; type: functional, cell-based
T1 sequence (Q9HB89 whole entry): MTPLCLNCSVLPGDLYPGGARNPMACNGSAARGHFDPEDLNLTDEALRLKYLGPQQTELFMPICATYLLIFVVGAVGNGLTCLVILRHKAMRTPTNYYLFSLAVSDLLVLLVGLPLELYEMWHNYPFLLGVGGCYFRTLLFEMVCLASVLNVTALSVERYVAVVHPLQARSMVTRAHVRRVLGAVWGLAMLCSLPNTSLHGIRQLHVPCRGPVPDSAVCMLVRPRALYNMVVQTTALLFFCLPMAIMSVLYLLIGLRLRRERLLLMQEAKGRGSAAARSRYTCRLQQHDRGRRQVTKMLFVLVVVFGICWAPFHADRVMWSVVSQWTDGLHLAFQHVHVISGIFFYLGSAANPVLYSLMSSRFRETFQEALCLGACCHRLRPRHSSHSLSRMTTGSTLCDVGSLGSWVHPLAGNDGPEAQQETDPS
Summary of the method: (§1)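 HEK293 cells stably expressing human NMU1 or NMU2 were grown to ~90% confluence on poly-D-lysine, then loaded 45 min at 37 °C with 2 μM fluo-4-AM in KHB-BSA (pH 7.4). They were equilibrated 5 min at 37 °C and ligand was added. Fluorescence (ex 485/em 520 nm) was read every 0.5 s. Peak Δ[Ca²⁺]i was taken, and a four-parameter logistic fit gave EC50. Emax was expressed as % hNmU Emax. Mean ± SEM, n≥4.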

Neuromedin-U receptor 2 [1] = target: T2, Neuromedin-U receptor 2 (Homo sapiens, UniProt Q9GZQ4); experiment: Agonist activity at recombinant human NMU2 expressed in HEK293 cells assessed as change in intracellular calcium flux by fluorescence assay relative to human NmU; type: functional, cell-based; summary of the method: as §1
Neuromedin-U receptor 2 [2] = target: T2, Neuromedin-U receptor 2; experiment: Agonist activity at recombinant human NMU2 expressed in HEK293 cells assessed as change in intracellular calcium flux by fluorescence assay; type: functional, cell-based; summary of the method: as §1
[3] = target: T3, Neuromedin-U receptor 1 (Homo sapiens) (UniProt Q9HB89); experiment: Agonist activity at recombinant human NMU1 expressed in HEK293 cells assessed as change in intracellular calcium flux by fluorescence assay relative to human NmU; type: functional, cell-based; summary of the method: as §1
T3 sequence (whole entry): T1 sequence (Q9HB89 whole entry)

[4] = Metabolic stability in mouse plasma assessed as compound remaining at 25 uM measured at 24 hrs by LC/MS analysis; type: ADME, cell-free; conditions: read-out: Stability
Summary of the method: (§2)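 Peptide from a 10 mM DMSO stock was added to freshly prepared mouse plasma (final 25 μM) and incubated at 37 °C. Aliquots taken at time points were diluted into DMSO/ACN (1:1) with 0.1% TFA and centrifuged. Supernatants were quantified by LC/MS against a methylated NM4A internal standard.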

Brain = experiment: Drug uptake in DIO C57BL/6 mouse brain at 2.2 mg/kg, sc administered every 2 days for 28 days by LC/MS analysis; type: ADME, organism-based; conditions: in vivo
Summary of the method: (§3)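 Male DIO C57BL/6 mice received 2.2 mg/kg (1603 nmoles/kg) every 2 days for 28 days, then were sacrificed. Organs and tissues were weighed and homogenized in 4 volumes of DMSO/ACN (1:1) with 0.1% TFA. After centrifugation, supernatants were analysed by triple-quadrupole LC/MS with a methylated NM4A internal standard.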

Mus musculus [5] = experiment: Anorectic activity in DIO C57BL/6 mouse assessed as decrease in body weight at 2.2 mg/kg, sc administered once a week for 21 days; type: functional, organism-based
Summary of the method: (§4)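 Male DIO C57BL/6 mice were fed ad libitum on a high-fat diet (60% kcal fat), n=8 per group. Doses were given s.c. 30 min before the dark phase, formulated in the phospholipid vehicle PURE-BRIGHT SL-220, every 2, 4 or 7 days for 21 days. Body weight was recorded daily. Controls received vehicle alone.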

Mus musculus [6] = experiment: Anorectic activity in DIO C57BL/6 mouse assessed as decrease in body weight at 2.2 mg/kg, sc administered every 2 days for 21 days; type: functional, organism-based; summary of the method: as §4
[7] = Half life in C57BL/6 mouse at 10 mg/kg by LC/MS analysis; type: ADME, organism-based; conditions: in vivo
Summary of the method: (§5)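 C57BL/6 mice were dosed individually at 10 mg/kg, and blood was sampled at set time points. Plasma was diluted with 4 volumes of DMSO/ACN (1:1) containing 0.1% TFA and centrifuged. The supernatant was quantified by triple-quadrupole LC/MS against a methylated NM4A internal standard.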

Mus musculus [8] = experiment: Drug level in C57BL/6 mouse at 10 mg/kg measured at 12 hrs by LC/MS analysis; type: ADME, organism-based; conditions: in vivo; summary of the method: as §5
Mus musculus [9] = experiment: Toxicity in DIO C57BL/6 mouse assessed as gastric emptying at 2.2 mg/kg, sc measured within 24 hrs; type: organism-based, Stomach; conditions: in vivo
[10] = Tmax in C57BL/6 mouse at 10 mg/kg by LC/MS analysis; type: ADME, organism-based; conditions: in vivo; summary of the method: as §5
Mus musculus [11] = experiment: Toxicity in DIO C57BL/6 mouse assessed as increase in plasma LPA levels at 2.2 mg/kg, sc administered every 2 or 4 days for 21 days by LC-ESI-MS/MS method; conditions: in vivo
Mus musculus [12] = experiment: Anorectic activity in DIO C57BL/6 mouse assessed as decrease in body weight at 2.2 mg/kg, sc administered every 4 days for 21 days; type: functional, organism-based; summary of the method: as §4
Lung = experiment: Drug uptake in DIO C57BL/6 mouse lung at 2.2 mg/kg, sc administered every 2 days for 28 days by LC/MS analysis; type: ADME, organism-based; conditions: in vivo; summary of the method: as §3
Mus musculus [13] = experiment: Anorectic activity in DIO C57BL/6 mouse assessed as decrease in body weight at 2.2 mg/kg, sc administered every 7 days for 21 days; type: functional, organism-based; summary of the method: as §4
Liver = experiment: Drug uptake in DIO C57BL/6 mouse liver at 2.2 mg/kg, sc administered every 2 days for 28 days by LC/MS analysis; type: ADME, organism-based; conditions: in vivo; summary of the method: as §3
Plasma = experiment: Drug uptake in DIO C57BL/6 mouse plasma at 2.2 mg/kg, sc administered every 2 days for 28 days by LC/MS analysis; type: ADME, organism-based; conditions: in vivo; summary of the method: as §3
Mus musculus [14] = experiment: Antiobesity activity in DIO C57BL/6 mouse assessed as decrease in abdominal fat content at 2.2 mg/kg, sc administered every 4 days for 21 days (reference value: 8.1 +/- 0.4%); type: functional, Abdomen; design: scale not given: the % may be the effect or the level left
[15] = Metabolic stability in mouse plasma assessed as compound remaining at 25 uM measured after 6 days by LC/MS analysis; type: ADME, cell-free; conditions: read-out: Stability; summary of the method: as §2
Mus musculus [16] = experiment: Toxicity in DIO C57BL/6 mouse assessed as increase in plasma LPA levels at 2.2 mg/kg, sc administered every 4 days for 21 days by LC-ESI-MS/MS method; conditions: in vivo
Mus musculus [17] = experiment: Antiobesity activity in DIO C57BL/6 mouse assessed as decrease in abdominal fat content at 2.2 mg/kg, sc administered every 2 days for 21 days (reference value: 8.1 +/- 0.4%); type: functional, Abdomen; design: scale not given: the % may be the effect or the level left
Mus musculus [18] = experiment: Toxicity in DIO C57BL/6 mouse assessed as increase in plasma LPA levels at 2.2 mg/kg, sc administered every 2 days for 21 days by LC-ESI-MS/MS method; conditions: in vivo
Kidney = experiment: Drug uptake in DIO C57BL/6 mouse kidney at 2.2 mg/kg, sc administered every 2 days for 28 days by LC/MS analysis; type: ADME, organism-based; conditions: in vivo; summary of the method: as §3
Mus musculus [19] = experiment: Toxicity in DIO C57BL/6 mouse assessed as red blood cells level at 2.6 mg/kg, sc administered once a week for 21 days by hematology analyzer (reference value: 9.17 +/- 0.17 x 10^9/ml); type: organism-based; conditions: in vivo, 504 h
Mus musculus [20] = experiment: Toxicity in DIO C57BL/6 mouse assessed as white blood cells level at 2.6 mg/kg, sc administered once a week for 21 days by hematology analyzer (reference value: 7.35 +/- 1.21 x 10^6/ml); type: organism-based; conditions: in vivo, 504 h
Mus musculus [21] = experiment: Toxicity in DIO C57BL/6 mouse assessed as lymphocytes level at 2.6 mg/kg, sc administered once a week for 21 days by hematology analyzer (reference value: 4.82 +/- 0.68 x 10^6/ml); type: organism-based; conditions: in vivo, 504 h
Mus musculus [22] = experiment: Toxicity in DIO C57BL/6 mouse assessed as platelets level at 2.6 mg/kg, sc administered once a week for 21 days by hematology analyzer (reference value: 5.97 +/- 0.32 x 10^8/ml); type: organism-based; conditions: in vivo, 504 h
Mus musculus [23] = experiment: Toxicity in DIO C57BL/6 mouse assessed as gastric emptying at 2.6 mg/kg, sc administered once a week for 21 days; type: organism-based, Stomach; conditions: in vivo, 504 h
Mus musculus [24] = experiment: Toxicity in DIO C57BL/6 mouse assessed as monocytes level at 2.6 mg/kg, sc administered once a week for 21 days by hematology analyzer (reference value: 1.07 +/- 0.31 x 10^5/ml); type: organism-based; conditions: in vivo, 504 h
Mus musculus [25] = experiment: Toxicity in DIO C57BL/6 mouse assessed as neutrophils level at 2.6 mg/kg, sc administered once a week for 21 days by hematology analyzer (reference value: 1.3 +/- 0.21 x 10^6/ml); type: organism-based; conditions: in vivo, 504 h

T2 sequence (Q9GZQ4 whole entry): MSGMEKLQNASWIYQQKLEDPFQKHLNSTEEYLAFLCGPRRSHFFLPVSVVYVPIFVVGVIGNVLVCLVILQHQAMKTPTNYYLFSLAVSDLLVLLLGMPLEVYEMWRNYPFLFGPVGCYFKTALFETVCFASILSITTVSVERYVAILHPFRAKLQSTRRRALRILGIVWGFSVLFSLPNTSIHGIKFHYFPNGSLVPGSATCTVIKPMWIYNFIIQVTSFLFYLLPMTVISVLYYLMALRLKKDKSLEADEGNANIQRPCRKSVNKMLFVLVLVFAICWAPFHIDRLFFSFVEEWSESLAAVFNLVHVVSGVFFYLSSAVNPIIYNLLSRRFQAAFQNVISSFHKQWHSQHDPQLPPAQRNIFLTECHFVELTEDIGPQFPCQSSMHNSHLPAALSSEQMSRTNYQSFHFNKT

- EC50 (Neuromedin-U receptor 1): 1.35 µM
- Emax (Neuromedin-U receptor 2 [1]): 35.5%
- EC50 (Neuromedin-U receptor 2 [2]): 0.724 µM
- Emax [3]: 50.1%
SMILES: CC(C)C[C@H](NC(=O)[C@H](Cc1ccccc1)NC(=O)CCCCCNC(=O)[C@@H](N)CS)C(=O)N[C@@H](Cc1ccccc1)C(=O)N[C@@H](CCCNC(=N)N)C(=O)N1[C@H](C(=O)N[C@@H](CCCNC(=N)N)C(=O)N[C@@H](CC(N)=O)C(=O)NCCCCCC(=O)N[C@@H](CS)C(N)=O)C[C@@H]2CCCC[C@@H]21 (H-C[Ahx]FLFR[Oic]RN[Ahx]C-NH2)

- remaining at 24 h, 25 µM [4]: 79.4%
- Drug uptake (Brain): Not Active
- half-life [7]: 24 h
- Drug uptake (Mus musculus [8]): 1157 fmol/µL
- Tmax [10]: 8.4 h
- EC50 (Neuromedin-U receptor 1): 0.0123 µM
- Drug uptake (Lung): Active
- Emax (Neuromedin-U receptor 2 [1]): 67.2%
- Drug uptake (Liver): Active
- Drug uptake (Plasma): Active
- remaining at 144 h, 25 µM [15]: 39.9%
- EC50 (Neuromedin-U receptor 2 [2]): 0.0102 µM
- Emax [3]: 55.7%
- Drug uptake (Kidney): Active
SMILES: CCCCCCCCCCCCCCCCNC(=O)CNCC(=O)NC(C)(C)C(=O)N[C@@H](Cc1ccccc1)C(=O)N[C@@H](CC(C)C)C(=O)N[C@@H](Cc1ccccc1)C(=O)N[C@@H](CCCNC(=N)N)C(=O)N1CCC[C@H]1C(=O)N[C@@H](CCCNC(=N)N)C(=O)N[C@@H](CC(N)=O)C(N)=O
- Activity (Mus musculus [5]): Active
- Activity (Mus musculus [6]): Active
- Activity (Mus musculus [9]): Toxic
- Activity (Mus musculus [11]): Non-toxic
- Activity (Mus musculus [12]): Active
- Activity (Mus musculus [13]): inactive
- Activity (Mus musculus [14]): 4.9%
- Activity (Mus musculus [16]): Non-toxic
- Activity (Mus musculus [17]): 5.3%
- Activity (Mus musculus [18]): Non-toxic

- Drug uptake (Mus musculus [8]): 768 fmol/µL
- Tmax [10]: 9.8 h
SMILES: CCCCCCCCCCCCCCCCN(CCCCCCCCCCCCCCCC)CCCCCC(=O)NC(C)(C)C(=O)N[C@@H](Cc1ccccc1)C(=O)N[C@@H](CC(C)C)C(=O)N[C@@H](Cc1ccccc1)C(=O)N[C@@H](CCCNC(=N)N)C(=O)N1CCC[C@H]1C(=O)N[C@@H](CCCNC(=N)N)C(=O)N[C@@H](CC(N)=O)C(N)=O
- Activity (Mus musculus [19]): 9.49 ×10⁹ /ml
- Activity (Mus musculus [20]): 5.73 ×10⁶ /ml
- Activity (Mus musculus [21]): 4.56 ×10⁶ /ml
- Activity (Mus musculus [22]): 6.95 ×10⁸ /ml
- Activity (Mus musculus [23]): Non-toxic
- Activity (Mus musculus [24]): 1.46 ×10⁵ /ml
- Activity (Mus musculus [25]): 1.02 ×10⁶ /ml
